Most compounds without a hit are left out; they make up all but 2% or so of the library.
PglD inh – PglD (C. jejuni) enzyme inhibition. purified PglD enzyme, DTNB colorimetric CoA detection. inhibition, % at 12.5 µM. 0.098% of 360,000 active; in the data active = inhibition above about 16%, passing the limit was not always enough
E-sel inducer – E-selectin induction on HUVECs. P16581. HUVEC E-selectin immunofluorescence imaging; normalized: neutral wells 0, TNF-alpha wells 100. activation, % at 7.58 µM. 0.37% of 260,000 active. AID 686992;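 active = mean E-selectin-positive cell signal at least 10% of the positive control, reached in at least 60% of replicates, without over 20% cell loss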
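System: HUVEC, human umbilical vein endothelial cells; quantity: 3,000 cells/well; buffer or medium: EGM-2 medium, gelatin-coated wells; dosing: single-point compound dose; detection: immunofluorescence imaging; evaluation: % PE-positive cells; benchmarks: TNF-alpha, DMSO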
RAD54 branch – RAD54 (human) branch migration inhibition; 0.14% of 360,000 active; Q92698; AID 602329; RAD54 Holliday junction branch migration, FAM/BHQ fluorescence; inhibition, % at 10.4 µM;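 active = mean normalized replicate activity at least 40 and at least half of replicates scoring 40 or more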;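 note: inhibitors cause a drop in the FAM fluorescence signal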
Target sequence (Q92698 whole entry, looked up): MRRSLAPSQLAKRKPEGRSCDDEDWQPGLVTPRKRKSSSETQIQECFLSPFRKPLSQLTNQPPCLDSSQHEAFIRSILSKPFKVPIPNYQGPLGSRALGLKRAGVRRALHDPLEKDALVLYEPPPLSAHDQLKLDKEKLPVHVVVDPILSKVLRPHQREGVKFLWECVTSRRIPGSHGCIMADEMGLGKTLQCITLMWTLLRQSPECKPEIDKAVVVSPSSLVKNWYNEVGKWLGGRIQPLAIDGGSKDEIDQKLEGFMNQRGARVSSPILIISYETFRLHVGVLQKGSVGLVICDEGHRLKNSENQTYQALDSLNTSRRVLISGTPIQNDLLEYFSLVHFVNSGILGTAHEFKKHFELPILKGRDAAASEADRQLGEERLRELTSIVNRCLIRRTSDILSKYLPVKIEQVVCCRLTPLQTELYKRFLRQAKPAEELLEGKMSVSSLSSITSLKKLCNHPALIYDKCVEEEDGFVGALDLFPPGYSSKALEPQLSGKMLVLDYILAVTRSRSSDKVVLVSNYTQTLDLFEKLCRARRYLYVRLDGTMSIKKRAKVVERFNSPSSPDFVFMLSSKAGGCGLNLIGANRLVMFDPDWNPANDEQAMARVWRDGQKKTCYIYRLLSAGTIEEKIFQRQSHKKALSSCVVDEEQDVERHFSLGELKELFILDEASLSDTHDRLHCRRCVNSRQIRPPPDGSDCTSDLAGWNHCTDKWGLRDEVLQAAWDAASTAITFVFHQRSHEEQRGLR
Ecoli rRNA inh – inhibitors of bacterial rRNA selective over humanized ribosomes | E. coli WT GFP vs humanized-ribosome RFP mutants, fluorescence, 24 h; active compounds read low; DMSO median 0, no signal -100 | GFP signal change (wild-type ribosome), % (no concentration beside the values) | 1.6% of 350,000 active;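 active = significant combined selectivity score with lowered wild-type GFP, culture density cut under 30%, mutant RFP and density less affected; inactive = any of these conditions unmet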
RAD52 inh – RAD52 (human) annealing inhibition; P43351; recombinant RAD52 DNA annealing, FRET fluorescence; inhibition, % at 18.7 µM; 0.46% of 360,000 active;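 active = every replicate showing at least 50% inhibition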
Xi reactivation – X-chromosome reactivation activator; 0.055% of 360,000 active; XiGFP mouse fibroblasts, % GFP-positive cells imaging, 3 d; cells co-treated with 5-aza-dC sensitizer; scaled so ellipticine positive control = 100%; AID 743238; activation, % at 7.58 µM;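 active = mean normalized replicate activation at least 10% and every replicate at or above 10%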
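System: 68-5-11 XiGFP fibroblast line; Timing: 3 days compound exposure; Compound dosing: one concentration, pinned; Benchmarks: positive control ellipticine, 6 µM final; Buffer or medium: DMEM containing 5-aza-dC.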
Each line names hits and unclear results; the compound was inactive in the other large screens.

O=C(Nc1ccc(Cl)cc1)Nc1ccon1	none
CN(C)CCCN(C(=O)c1ccc(S(=O)(=O)N2CCc3ccccc3C2)cc1)c1nc2c(F)cccc2s1	Ecoli rRNA inh -47 (no result: E-sel inducer)
COc1cccc(NC(=O)CN(C)C(=O)c2ccccc2Sc2ccccc2C#N)c1	Ecoli rRNA inh -18.3 (no result: PglD inh, E-sel inducer)
COc1ccc(S(=O)(=O)Nc2ccc3c(c2)C(=O)N([C@@H](C)CO)C[C@@H](C)[C@@H](CN(C)S(=O)(=O)c2ccc(C)cc2)O3)cc1	none
COc1ccc(CN(C)C[C@H]2Oc3ccc(NC(=O)CCCN(C)C)cc3C(=O)N([C@H](C)CO)C[C@H]2C)cc1	E-sel inducer 35 (no result: PglD inh, RAD54 branch)
CCOC(=O)CC1C(=O)NCCN1Cc1cccs1 (stereo unspecified)	none
C[C@H](CO)N1C[C@H](C)[C@@H](CN(C)Cc2ccc(C(=O)O)cc2)OCCCC[C@H](C)Oc2ccc(NC(=O)Cc3ccccc3)cc2C1=O	none
COc1ccc2c3c(n(C)c2c1)[C@H](CO)NCC31CN(CC2CCOCC2)C1	RAD52 inh 75.8 (no result: PglD inh, RAD54 branch)
C/C=C/c1ccccc1[C@H]1[C@@H](C#N)N(c2ncc(CC)s2)[C@@H]1CO	RAD52 inh 65 (no result: PglD inh, RAD54 branch)
CC(=O)Nc1ccc(-c2csc(Nc3cc(C)ccn3)n2)cc1	Ecoli rRNA inh -47.8
O=C(Nc1ccc(Cl)cc1)Nc1nc(-c2ccccc2)cs1	Ecoli rRNA inh -37.7 (no result: PglD inh, E-sel inducer, RAD54 branch)
CCNC(=S)N1C2CCC1CC(NC(=O)Nc1ccc(C(=O)OCC)cc1)C2 (stereo unspecified)	Ecoli rRNA inh -21
Cc1cc2c(sc3c(C)ccc(C)c32)c(C)n1	Ecoli rRNA inh -35
Cc1ccc(Nc2c(-c3ccc(N4CCOCC4)cc3)nc3ncccn23)c(C)c1	none
C/C=C/c1ccc([C@@H]2[C@H](CO)N(C(=O)CC3CC3)C23CN(S(C)(=O)=O)C3)cc1	none (no result: PglD inh, RAD54 branch)
COc1ccccc1CC(Cc1nc2ccccc2[nH]1)c1nc2ccccc2[nH]1 (stereo unspecified)	E-sel inducer 176 (no result: PglD inh, RAD54 branch)
CO[C@@H]1CN(C)C(=O)c2cc(NS(C)(=O)=O)ccc2OC[C@H](C)N(Cc2ccccc2)C[C@H]1C	none
COc1ccc(N2CCN(c3ccnc4cc(Cl)ccc34)CC2)cc1	none
OCc1ccc(N=Nc2ccccc2)cc1	none
Clc1cccc(Cc2c(-c3cccc(Cl)c3)nc3ccc(Br)cn23)c1	Ecoli rRNA inh -23
CCCNC(=O)N[C@H]1CC[C@@H](CC(=O)NCCc2ccccc2)O[C@@H]1CO	none
O=S(=O)(Nc1ccc(-n2cccc2)cc1)c1ccc(F)cc1	none
C/C(=C\c1ccco1)C1C(C#N)=C(N)Oc2n[nH]c(-c3ccc(C)cc3)c21 (stereo unspecified)	Ecoli rRNA inh -28 (no result: E-sel inducer, Xi reactivation)
Cc1ccc(S(=O)(=O)N2[C@@H](c3ccccc3)C(C(=O)O)=CC[C@H]2c2cccs2)cc1	none
CN(CC(=O)Nc1ccc(F)cc1)C(=O)c1cccc(S(=O)(=O)N2CCN(c3ccccc3)CC2)c1	none
CCC(=O)N1[C@H](C#N)[C@@H](c2ccccc2-c2ccccc2)[C@@H]1CO	none (no result: PglD inh, RAD54 branch)
CC(C)NC(=O)N1[C@H](C#N)[C@H](c2ccc(C#CC3CCCC3)cc2)[C@H]1CO	none
C[C@@H]1CN([C@H](C)CO)C(=O)c2cc(NC(=O)Cn3cnnn3)ccc2O[C@H]1CN(C)Cc1ccc(Oc2ccccc2)cc1	none
C[C@@H]1CN([C@H](C)CO)C(=O)c2cc(C#Cc3ccc(F)cc3)cnc2O[C@@H]1CN(C)Cc1ccccn1	none
C#CCOCCOCCOCCNc1nc(N2CCN(C(=O)[C@H](CC(N)=O)n3cc(C(N)[C@@H](C)CC)nn3)CC2)nc(N2CCN(C(=O)[C@H](CCCCN)n3cc([C@@H](N)CC(N)=O)nn3)CC2)n1 (stereo partly specified)	none
COc1cc2c3nnc(-c4ccc(F)cc4)c-3cn(Cc3ccccc3)c2cc1OC	Xi reactivation 90.7
CO[C@H](CN(C)C(=O)c1ccc2c(c1)OCO2)[C@@H](C)CN([C@H](C)CO)S(=O)(=O)c1ccccc1	none
C[C@H]1CN([C@@H](C)CO)C(=O)c2c(c3ccccc3n2C)-c2ccccc2CO[C@H]1CN(C)C(=O)CCN(C)C	RAD52 inh 51
COc1ccccc1CNC(=O)C[C@@H]1CC[C@@H](NC(=O)CC2CC2)[C@H](CO)O1	none
C[C@H](CO)N1C[C@H](C)[C@H](CN(C)Cc2ccncc2)Oc2c(NC(=O)Nc3ccc(F)cc3)cccc2C1=O	E-sel inducer 105
